Legend:
D1-active mutant (E578Q) [1] = biological target: T1, D1-active mutant (E578Q) (Homo sapiens, UniProt P55072, E578Q); test: ATPase assay, D1-active Walker B mutant; format: biochemical
Procedure, shortened: (§1)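 Human p97 (WT or the Walker B mutant named), 25 nM monomer, in 50 mM Tris pH 7.4, 20 mM MgCl2, 1 mM EDTA, 0.5 mM TCEP, 0.01% Triton X-100 and 200 μM ATP. An initial 4-dose titration (30, 10, 3.3, 1.1 μM) was run in triplicate, then an 8-dose titration (30 down to 0.04 μM, plus 0). ATPase activity was read with Biomol Green reagent.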

D1-active mutant (E578Q) [2] = biological target: T1, D1-active mutant (E578Q); conditions: previous studies of the authors; cited from earlier work
wild-type p97 = wild-type p97 (Homo sapiens, UniProt P55072); test: ATPase assay, wild type p97; format: biochemical
Sequence of wild-type p97 (P55072 whole entry): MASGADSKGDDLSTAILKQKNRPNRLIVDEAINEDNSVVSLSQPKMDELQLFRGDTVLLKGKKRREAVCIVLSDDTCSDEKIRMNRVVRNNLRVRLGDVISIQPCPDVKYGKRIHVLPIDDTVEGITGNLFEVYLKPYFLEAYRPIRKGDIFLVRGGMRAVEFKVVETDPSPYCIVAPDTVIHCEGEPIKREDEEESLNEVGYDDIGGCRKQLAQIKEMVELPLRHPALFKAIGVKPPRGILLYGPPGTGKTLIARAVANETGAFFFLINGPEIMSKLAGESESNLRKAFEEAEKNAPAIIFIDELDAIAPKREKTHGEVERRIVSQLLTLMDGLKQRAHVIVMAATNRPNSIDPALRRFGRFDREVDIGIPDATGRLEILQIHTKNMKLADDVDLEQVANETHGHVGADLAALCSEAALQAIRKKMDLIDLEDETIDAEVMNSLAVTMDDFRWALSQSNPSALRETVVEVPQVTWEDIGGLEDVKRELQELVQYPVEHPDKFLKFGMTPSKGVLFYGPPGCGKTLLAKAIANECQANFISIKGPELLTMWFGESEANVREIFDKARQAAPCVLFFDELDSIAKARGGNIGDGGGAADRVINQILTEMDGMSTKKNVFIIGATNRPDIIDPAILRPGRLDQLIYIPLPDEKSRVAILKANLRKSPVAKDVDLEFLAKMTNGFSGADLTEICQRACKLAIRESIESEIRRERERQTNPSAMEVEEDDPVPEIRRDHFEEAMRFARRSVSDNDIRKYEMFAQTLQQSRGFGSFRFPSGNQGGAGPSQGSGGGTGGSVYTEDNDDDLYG
Procedure, shortened: as §1

p97-p47 complex [3] = biological target: T2, p97-p47 complex (Homo sapiens, UniProt P55072); test: ATPase assay, p97-p47 complex; format: biochemical
T2 sequence (P55072 whole entry): as above
T2 sequence (Q9UNZ2 whole entry partner): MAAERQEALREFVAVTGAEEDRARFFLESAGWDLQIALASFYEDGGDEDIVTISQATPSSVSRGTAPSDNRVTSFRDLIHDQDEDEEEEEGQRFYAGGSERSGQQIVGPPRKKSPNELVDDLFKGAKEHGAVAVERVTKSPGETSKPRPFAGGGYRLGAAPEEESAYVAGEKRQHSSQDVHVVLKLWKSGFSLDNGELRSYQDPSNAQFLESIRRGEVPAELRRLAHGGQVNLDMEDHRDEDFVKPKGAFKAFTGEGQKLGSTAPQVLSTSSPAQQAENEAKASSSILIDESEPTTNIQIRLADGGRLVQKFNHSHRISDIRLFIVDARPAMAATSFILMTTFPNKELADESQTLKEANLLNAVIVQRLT
Procedure, shortened: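 The p97-p47 complex was formed by adding p47 to 400 nM final with human p97 at 25 nM monomer. Buffer was 50 mM Tris pH 7.4, 20 mM MgCl2, 1 mM EDTA, 0.5 mM TCEP, 0.01% Triton X-100 and 200 μM ATP. Titrations were 4-dose in triplicate (30–1.1 μM), then 8-dose (30–0.04 μM, plus 0). Activity was detected with Biomol Green reagent.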

D2-active mutant (E305Q) = D2-active mutant (E305Q) (Homo sapiens, UniProt P55072, E305Q); test: ATPase assay, D2-active Walker B mutant; format: biochemical
Sequence of D2-active mutant (E305Q) (P55072 whole entry E305Q): as the sequence (P55072 whole entry) above, with E305Q counted along it
Procedure, shortened: as §1

p97-p47 complex [4] = biological target: T2, p97-p47 complex; conditions: cited from earlier work; for inhibition of the p97-p47 complex compared to p97 alone, in words: Figure 1 legend, earlier work of the authors; for fold decrease in potency caused by p47 (p97-p47 complex versus p97): previously found by the authors

T1 sequence (P55072 whole entry E578Q): as the sequence (P55072 whole entry) above, with E578Q counted along it

| Compound | domain selectivity D1 versus D2 (E578Q versus E305Q mutants), in words (D1-active mutant (E578Q) [1]; 8-dose titration, Figure 3 / Table S1) | domain selectivity D1 versus D2, in words (D1-active mutant (E578Q) [2]) | IC50 (wild-type p97) | IC50 (p97-p47 complex [3]) | IC50 (D2-active mutant (E305Q)) | fold increase of IC50 against the D2-active mutant (E305Q) compared to WT p97 (D2-active mutant (E305Q); 200 μM ATP) | selectivity toward the D2 domain (D2-active mutant (E305Q); D2 versus D1) | IC50 (D1-active mutant (E578Q) [1]) | fold increase of IC50 against the D1-active mutant (E578Q) compared to WT p97 (D1-active mutant (E578Q) [1]; 200 μM ATP) | inhibition of the p97-p47 complex compared to p97 alone, in words (p97-p47 complex [4]) | fold decrease in potency caused by p47 (p97-p47 complex versus p97) (p97-p47 complex [4]) |
| --- | --- | --- | --- | --- | --- | --- | --- | --- | --- | --- | --- |
| Cc1cc(OCc2nnc(SC3CCCC3)n2-c2cccnc2)ccc1-c1ccc(S(C)(=O)=O)cc1 [NMS-873] | inhibited the ATPase activity of both the D1 and D2 domains | inhibit both the D1 and D2 ATPase domains | – | – | – | – | – | – | – | – | – |
| c1ccc(CNc2nc(NCc3ccccc3)c3ccccc3n2)cc1 [DBeQ, N2,N4-dibenzylquinazoline-2,4-diamine] | – | inhibit both the D1 and D2 ATPase domains | 5.4 µM | 12.3 µM | 7.6 µM | 1.4 fold | 3 fold | 13.1 µM | 2.4 fold | – | – |
| COc1cccc2c(NCc3ccccc3)nc(-n3c(N)nc4ccccc43)nc12 [ML240] | – | selectively inhibit D2 | – | – | – | – | – | – | – | less inhibition of the p97-p47 complex | ~ 50 fold |
| c1ccc(CNc2nc(N3CCOc4ccccc43)nc3c2CCCC3)cc1 [ML241] | – | selectively inhibit D2 | – | – | – | – | – | – | – | less inhibition of the p97-p47 complex | ~ 50 fold |

Reference: article PMC4280364 (ChemMedChem, 2014)
